For series [1], the system named is Escherichia coli. In words: Growth inhibition of Escherichia coli DH5[alpha] expressing ESBL TEM-116 incubated for 18 hrs by broth microdilution method. The class given is functional. A general note: In broth dilution the organism is exposed to a series of concentrations in liquid medium.
The test system of series [2] is Escherichia coli. Briefly: Growth inhibition of ciprofloxacin-susceptible Escherichia coli DH5[alpha] incubated for 18 hrs by broth microdilution method. Type of series: organism-based. The following applies: in vivo. The essentials:
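MIC determination against E. coli DH5α, either lacking β-lactamase or expressing the ESBL TEM-116. The MIC is the minimal concentration that inhibits bacterial growth.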

The test system of series [3] is Escherichia coli. In words: Growth inhibition of ciprofloxacin-susceptible Escherichia coli CFT073 harboring pSU18 incubated for 18 hrs by broth microdilution method. Type of series: organism-based. The following applies: in vivo. The gist of the method: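 MIC determination in E. coli CFT073, either wild type or carrying pSU18 (empty pEMP, or encoding CTX-M, NDM-1 or KPC). Dose–response growth curves were run, and each point is the mean ± SEM of n = 3. The MIC is the minimal concentration that inhibits bacterial growth.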

Series [4] is described as follows: Selectivity ratio of MIC for ciprofloxacin-susceptible Escherichia coli CFT073 harboring pSU18 to MIC for ciprofloxacin-susceptible Escherichia coli DH5[alpha]. Type of series: ADME.
In series [5] the test system is Escherichia coli. Briefly: Growth inhibition of Escherichia coli CFT073 harboring pSU18 and CTX-M-1 incubated for 18 hrs by broth microdilution method. To be noted: CFT073, 18 h.
Series [6] is described as follows: Prodrug activation in Escherichia coli CFT073 harboring CTX-M-1 assessed as bacterial CTX-M-1-mediated compound hydrolysis incubated for 1 hr by 1H-NMR analysis. The following applies: bacteria. The gist of the method: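 Whole-cell hydrolysis used E. coli CFT073 carrying pSU18 encoding CTX-M-1. The read-out was percentage of compound hydrolysed after 60 min.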

A short description of series [7]: Prodrug activation in Escherichia coli DH5[alpha] expressing beta-lactamase CTX-M-1 assessed as bacterial CTX-M-1-mediated compound hydrolysis at 100 uM incubated for 60 mins by 1H-NMR spectra analysis. To be noted: bacteria.
Series [8] is described as follows: Drug metabolism in CTX-M-1-deficient Escherichia coli DH5[alpha] assessed as compound hydrolysis at 100 uM incubated for 60 mins by 1H-NMR spectra analysis. To be noted: CTX-M-1-deficient Escherichia coli DH5alpha cells, read-out: Drug metabolism. Type of series: ADME.
Series [9] in a line: Drug metabolism in TEM-116-deficient Escherichia coli DH5[alpha] assessed as compound hydrolysis at 100 uM incubated for 90 mins by 1H-NMR spectra analysis. The class given is ADME. To be noted: TEM-116-deficient Escherichia coli DH5alpha cells, read-out: Drug degradation.
A short description of series [10]: Prodrug activation in Escherichia coli DH5[alpha] expressing TEM-116 assessed as bacterial TEM-116 mediated compound hydrolysis at 100 uM incubated for 90 mins by 1H-NMR spectra analysis. To be noted: bacteria, 1.5 h.
For series [11], the system named is Enterococcus faecalis. In words: Effect on growth of Enterococcus faecalis ATCC 29212 incubated for 18 hrs by broth microdilution method. Type of series: organism-based. The following applies: in vivo.
Series [12] deals with DNA gyrase (Escherichia coli) (UniProt P0AES6+P0AES4). To be noted: 1 uM.
Series [13] relates to Enterococcus faecalis. Briefly: Effect on growth of Enterococcus faecalis GW01 incubated for 18 hrs by broth microdilution method. Type of series: organism-based. To be noted: in vivo.
The nature of series [14]: Prodrug activation in Escherichia coli DH5[alpha] expressing TEM-116 assessed as bacterial TEM-116 mediated compound hydrolysis at 50 uM incubated for 60 mins by 1H-NMR spectra analysis. The following applies: bacteria.

SMILES strings stand for the structures. Values after ≈ are worked out from the molar mass of the structure shown. Active and inactive are the calls of the source. The rule behind the calls is not given here.

With `CC(=O)OCC1=C(C(=O)O)N2C(=O)[C@@H](NC(=O)Cc3ccc(F)cc3)[C@H]2SC1`, the MIC in series [1] is 200 µM (≈ 81.7 µg/mL); in series [2] it was 100 µM (≈ 40.8 µg/mL); in series [3], 100 µM (≈ 40.8 µg/mL); in series [5], over 400 µM. For the same compound, in [4], the Selectivity ratio result was “<= 2”. The Drug metabolism in series [6] worked out at 18%.

For the compound `CC(=O)OCC1=C(C(=O)O)N2C(=O)[C@@H](NC(=O)C3CCCCC3)[C@H]2SC1`, the MIC in series [1] and in series [2] was over 400 µM in each case.

On to `CC(=O)OCC1=C(C(=O)O)N2C(=O)[C@@H](NC(=O)c3ccco3)[C@H]2SC1`, for which the MIC in series [1], in series [2], in series [3] and in [5] was over 400 µM each time. In addition, the Selectivity ratio result in series [4] is given as “<= 2”. Further, in series [6], the Drug metabolism is listed as 64%.

As for `CC(=O)OCC1=C(C(=O)O)N2C(=O)[C@@H](NC(=O)Cc3ccc(-c4ccccc4)cc3)[C@H]2SC1`, the Drug metabolism in [7] was 100%; in series [10], 69%; in series [6], 4%. Further, the MIC in series [1] is over 800 µM; in series [2], over 800 µM; in series [3], over 400 µM; in series [5], over 400 µM. Besides, the metabolised at 1 h, 100 µM in series [8] came out at 0%. Also, the metabolised at 1.5 h, 100 µM in series [9] came to 14%. Besides, the Selectivity ratio entry in series [4] is listed as “<= 2”.

As to `CC(=O)OCC1=C(C(=O)O)N2C(=O)[C@@H](NC(=O)Cc3cc(Br)cs3)[C@H]2SC1`, the MIC in series [1] was 200 µM (≈ 95.1 µg/mL); in series [2] it was 50 µM (≈ 23.8 µg/mL); in series [3] it was 50 µM (≈ 23.8 µg/mL); in [5], over 400 µM. In series [4], the Selectivity ratio result is recorded as “<= 2”.

As for `CC(=O)OCC1=C(C(=O)O)N2C(=O)[C@@H](NC(=O)[C@H](C)c3ccccc3)[C@H]2SC1`, the MIC was over 800 µM in [1], 400 µM (≈ 162 µg/mL) in series [2], over 400 µM in series [3] and over 400 µM in series [5]. Also, the Selectivity ratio entry in series [4] is “<= 2”.

For `COc1ccc(C(=O)N[C@@H]2C(=O)N3C(C(=O)O)=C(COC(C)=O)CS[C@H]23)cc1`, the MIC was over 800 µM in series [1], over 800 µM in series [2], over 400 µM in series [3] and over 400 µM in series [5]. Besides, in series [4], the Selectivity ratio entry is listed as “<= 2”. Besides, in [6], the Drug metabolism is reported as 3%.

`CCCCCC(=O)N[C@@H]1C(=O)N2C(C(=O)O)=C(COC(C)=O)CS[C@H]12`: the MIC was over 800 µM in series [1], 200 µM (≈ 74.1 µg/mL) in series [2], 100 µM (≈ 37 µg/mL) in series [3] and over 400 µM in series [5]. Further, the Selectivity ratio result in [4] is “<= 2”. In addition, in [6], the Drug metabolism is given as 7%.

Take `CC(=O)OCC1=C(C(=O)O)N2C(=O)[C@@H](NC(=O)Cc3cccc(C)c3)[C@H]2SC1`: the MIC in [1] is 400 µM (≈ 162 µg/mL); in series [2] it was 200 µM (≈ 80.9 µg/mL); in [3], 200 µM (≈ 80.9 µg/mL); in series [5], over 400 µM. The Selectivity ratio entry in series [4] is reported as “<= 2”. Further, in series [6], the Drug metabolism is reported as 16%.

Take `CC(=O)OCC1=C(C(=O)O)N2C(=O)[C@@H](NC(=O)c3ccc(C)cc3)[C@H]2SC1`: the MIC in series [1], in series [2], in series [3] and in series [5] was over 400 µM each time. In series [4], the Selectivity ratio entry was “<= 2”. Further, the Drug metabolism in series [6] amounted to 3%.

As for `O=C(O)c1cn(C2CC2)c2cc(N3CCNCC3)c(F)cc2c1=O` [CIPROFLOXACIN], the Activity result in [11] and in series [13] was “Toxic” each time. Also, in series [12], the inhibition result is “Active”.

With `CC(=O)OCC1=C(C(=O)O)N2C(=O)[C@@H](NC(=O)Cc3ccc(Br)cc3)[C@H]2SC1`, the MIC in series [1] is 800 µM (≈ 375 µg/mL); in [2], 200 µM (≈ 93.9 µg/mL); in series [3], 100 µM (≈ 46.9 µg/mL); in series [5], over 400 µM. Also, the Selectivity ratio entry in [4] was “<= 2”. In [6], the Drug metabolism was found to be 9%.

As to `CC(=O)OCC1=C(C(=O)O)N2C(=O)[C@@H](NC(=O)Cc3cccc(Oc4ccccc4)c3)[C@H]2SC1`, the MIC was over 800 µM in series [1], over 800 µM in [2], “>= 400 uM” in series [3] and over 400 µM in series [5]. For the same compound, in series [4], the Selectivity ratio result is “<= 2”.

Turning to `CCCC(=O)N[C@@H]1C(=O)N2C(C(=O)O)=C(COC(C)=O)CS[C@H]12`, the MIC was 400 µM (≈ 137 µg/mL) in series [1], 100 µM (≈ 34.2 µg/mL) in series [2], 200 µM (≈ 68.5 µg/mL) in series [3] and over 400 µM in series [5]. Besides, the Selectivity ratio result in series [4] is given as “<= 2”. Besides, in [6], the Drug metabolism came out at 25%.

As to `CC(=O)OCC1=C(C(=O)O)N2C(=O)[C@@H](NC(=O)Cc3ccc(C)cc3)[C@H]2SC1`, the MIC in series [1] was 400 µM (≈ 162 µg/mL); in series [2], 100 µM (≈ 40.4 µg/mL); in series [3], 100 µM (≈ 40.4 µg/mL); in [5], over 400 µM. The Selectivity ratio result in series [4] is “<= 2”. Besides, the Drug metabolism in series [6] was found to be 7%.

Turning to `CC(=O)OCC1=C(C(=O)O)N2C(=O)[C@@H](NC(=O)Cc3ccc(Cl)cc3)[C@H]2SC1`, the MIC is 400 µM (≈ 170 µg/mL) in series [1], 100 µM (≈ 42.5 µg/mL) in series [2], 100 µM (≈ 42.5 µg/mL) in [3] and over 400 µM in series [5]. In addition, the Selectivity ratio result in series [4] is “<= 2”. For the same compound, the Drug metabolism in [6] is reported as 14%.

With `CC(=O)N[C@@H]1C(=O)N2C(C(=O)O)=C(COC(C)=O)CS[C@H]12`, the MIC in series [2] was 200 µM (≈ 62.9 µg/mL); in series [3], 400 µM (≈ 126 µg/mL); in series [5], over 400 µM. The Selectivity ratio entry in series [4] is on record as “<= 2”. Moreover, in series [6], the Drug metabolism is on record as 67%.

Consider `CC(=O)OCC1=C(C(=O)O)N2C(=O)[C@@H](NC(=O)Cc3cccs3)[C@H]2SC1` [CEPHALOTHIN], for which the Drug metabolism in [7] turned out to be 100%; in series [14], 61%; in [6], 68%. Also, the MIC in [1] is 100 µM (≈ 39.6 µg/mL); in series [2] it was 12.5 µM (≈ 4.96 µg/mL); in [3], 25 µM (≈ 9.91 µg/mL); in series [5], over 400 µM. For the same compound, the metabolised at 1 h, 100 µM in series [8] was determined as 0%. Also, the Selectivity ratio entry in [4] was “<= 2”.

As for `CC(=O)OCC1=C(C(=O)O)N2C(=O)[C@@H](NC(=O)Cc3ccsc3)[C@H]2SC1`, the MIC was 200 µM (≈ 79.3 µg/mL) in [1], 50 µM (≈ 19.8 µg/mL) in series [2], 50 µM (≈ 19.8 µg/mL) in series [3] and over 400 µM in series [5]. In addition, the Selectivity ratio entry in series [4] is reported as “<= 2”. Moreover, the Drug metabolism in series [6] is on record as 32%.

In the case of `CC(=O)OCC1=C(C(=O)O)N2C(=O)[C@@H](NC(=O)Cc3ccccc3)[C@H]2SC1` [CEFALORAM], the MIC was 100 µM (≈ 39 µg/mL) in [1], 50 µM (≈ 19.5 µg/mL) in series [2], 50 µM (≈ 19.5 µg/mL) in series [3] and over 400 µM in [5]. Further, the Selectivity ratio entry in series [4] is reported as “<= 2”. In [6], the Drug metabolism came to 17%.

On to `CC(=O)OCC1=C(C(=O)O)N2C(=O)[C@@H](NC(=O)Cc3ccc(Oc4ccccc4)cc3)[C@H]2SC1`, for which the Drug metabolism in series [7] was found to be 94%; in series [10], 54%; in series [6], 4%. Further, the MIC was over 800 µM in series [1], over 800 µM in series [2], over 400 µM in series [3] and over 400 µM in series [5]. Also, in series [8], the metabolised at 1 h, 100 µM came to 0%. Besides, the metabolised at 1.5 h, 100 µM in [9] stood at 13%. Moreover, the Selectivity ratio entry in [4] was “<= 2”.

For `CC(=O)OCC1=C(C(=O)O)N2C(=O)[C@@H](NC(=O)c3ccccc3)[C@H]2SC1`, the MIC in series [1], in series [2], in series [3] and in series [5] was over 400 µM in each case. The Selectivity ratio result in series [4] was “<= 2”. In addition, the Drug metabolism in [6] amounted to 26%.

`CC(=O)OCC1=C(C(=O)O)N2C(=O)[C@@H](NC(=O)c3ccc([N+](=O)[O-])cc3)[C@H]2SC1`: the MIC in [1] and in series [2] was over 400 µM in each case.

For the origin of these results see ChEMBL document CHEMBL4334441, “Exploitation of Antibiotic Resistance as a Novel Drug Target: Development of a β-Lactamase-Activated Antibacterial Prodrug” (J Med Chem, 2019).
